Test results published in ChEMBL document CHEMBL4138266, “Lysine Analogue of Polymyxin B as a Significant Opportunity for Photodynamic Antimicrobial Chemotherapy” (ACS Med Chem Lett, 2018).
Converted amounts (≈) assume the structure as drawn.

Experiments:
[1] = tested on: Staphylococcus aureus; assay: Photobactericidal activity against Staphylococcus aureus CIP76.25 irradiated with white light at 4.83 mW/cm2 for 20 hrs; assay type: functional; conditions: CIP76.25, light or radiation study
Procedure, shortened: (§1)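 Minimal bactericidal concentration (MBC) was determined in tryptic soy medium with log-phase bacteria at 37 °C. Plates were either kept in the dark or given 20 h of white light at 4.83 mW/cm². MBC was taken as the concentration killing 99.99% of bacteria, i.e. a 4-log reduction versus the untreated control.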

[2] = tested on: Pseudomonas aeruginosa; assay: Photobactericidal activity against Pseudomonas aeruginosa CIP76110 irradiated with white light at 4.83 mW/cm2 for 20 hrs; assay type: functional; conditions: CIP76110, light or radiation study; procedure, shortened: as §1
[3] = tested on: Escherichia coli; assay: Photobactericidal activity against Escherichia coli CIP54.8T irradiated with white light at 4.83 mW/cm2 for 20 hrs; assay type: functional; conditions: light or radiation study; procedure, shortened: as §1
[4] = tested on: Staphylococcus aureus; assay: Bactericidal activity against Staphylococcus aureus CIP76.25 incubated for 30 mins under dark conditions; assay type: ADME, organism-based; conditions: 0.5 h
Procedure, shortened: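 S. aureus exposed to compound in PBS 1X for 30 min at 37 °C, then washed three times with PBS. The light arm was white LED irradiation at 4.83 mW/cm² (7 J/cm² = 24 min) at 37 °C. Survival was expressed as % of initial bacterial density.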

[5] = tested on: Pseudomonas aeruginosa; assay: Bactericidal activity against Pseudomonas aeruginosa CIP76110 incubated for 30 mins under dark conditions; assay type: organism-based; conditions: 0.5 h; procedure, shortened: as §1
[6] = tested on: Escherichia coli; assay: Bactericidal activity against Escherichia coli CIP54.8T incubated for 30 mins under dark conditions; assay type: organism-based; conditions: 0.5 h; procedure, shortened: as §1

Row | SMILES | MBC [1] [µM] | MBC [2] [µM] | MBC [3] [µM] | MBC [4] [µM] | MBC [5] [µM] | MBC [6] [µM]
1 | C[n+]1ccc(-c2c3nc(c(-c4cc[n+](C)cc4)c4ccc([nH]4)c(-c4cc[n+](C)cc4)c4nc(c(-c5cc[n+](C)cc5)c5ccc2[nH]5)C=C4)C=C3)cc1 | 5 | 20 | 18 |  |  | 
2 | CCCCCCCC(=O)N[C@@H](CS)C(=O)N[C@H](C(=O)N[C@@H](CCN)C(=O)N[C@H]1CCNC(=O)[C@H]([C@@H](C)O)NC(=O)[C@H](CCN)NC(=O)[C@H](CCN)NC(=O)[C@H](CC(C)C)NC(=O)[C@@H](Cc2ccccc2)NC(=O)[C@H](CCN)NC1=O)[C@@H](C)O | > 50 | 10 (≈ 11.9 µg/mL) | 5 (≈ 5.96 µg/mL) | > 50 | 10 (≈ 11.9 µg/mL) | 5 (≈ 5.96 µg/mL)
3 | CCCCCCCC(=O)N[C@@H](CS)C(=O)N[C@H](C(=O)N[C@@H](CCCCN)C(=O)N[C@H]1CCNC(=O)[C@H]([C@@H](C)O)NC(=O)[C@H](CCCCN)NC(=O)[C@H](CCCCN)NC(=O)[C@H](CC(C)C)NC(=O)[C@@H](Cc2ccccc2)NC(=O)[C@H](CCCCN)NC1=O)[C@@H](C)O |  | > 100 | 50 (≈ 65.2 µg/mL) |  | > 100 | 50 (≈ 65.2 µg/mL)
